Experimental data as given in ChEMBL document CHEMBL1136761 (J Med Chem, 2003).

Tested on: not listed separately
Assay: Ratio between the inhibition of serotonin and dopamine uptake.
Work on Ic1ccc(CN2CCC(CCOC(c3ccccc3)c3ccccc3)CC2)cc1 yielded a Ratio of 500.

Molecular target: T1, Sodium-dependent serotonin transporter (Rattus norvegicus, UniProt P31652)
T1 sequence (P31652 whole entry): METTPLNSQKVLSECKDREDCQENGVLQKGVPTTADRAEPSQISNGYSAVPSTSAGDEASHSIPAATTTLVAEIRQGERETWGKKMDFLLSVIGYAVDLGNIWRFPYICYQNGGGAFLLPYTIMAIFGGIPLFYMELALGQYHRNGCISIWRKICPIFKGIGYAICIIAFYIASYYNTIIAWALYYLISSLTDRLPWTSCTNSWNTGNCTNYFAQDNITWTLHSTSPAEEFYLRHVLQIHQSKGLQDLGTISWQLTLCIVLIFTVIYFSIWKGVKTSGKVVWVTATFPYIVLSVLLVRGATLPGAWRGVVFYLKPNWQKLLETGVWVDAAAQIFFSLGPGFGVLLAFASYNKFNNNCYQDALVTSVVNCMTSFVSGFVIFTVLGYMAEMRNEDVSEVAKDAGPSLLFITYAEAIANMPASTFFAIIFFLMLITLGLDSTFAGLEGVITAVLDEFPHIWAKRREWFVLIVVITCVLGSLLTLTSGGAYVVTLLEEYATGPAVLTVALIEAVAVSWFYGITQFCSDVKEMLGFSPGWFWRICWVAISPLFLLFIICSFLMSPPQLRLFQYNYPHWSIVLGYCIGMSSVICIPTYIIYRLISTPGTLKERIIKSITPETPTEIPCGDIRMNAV
Assay: Inhibition of [3H]5-HT uptake at the rat serotonin transporter.
Fc1ccc(C(OCCC2CCN(Cc3ccc4ccccc4c3)CC2)c2ccc(F)cc2)cc1 gave a Ki of 227 nM. For Fc1ccc(C(OCCC2CCN(Cc3ccc(I)cc3)CC2)c2ccc(F)cc2)cc1, the Ki was 1020 nM. Fc1ccc(CN2CCC(CCOC(c3ccc(F)cc3)c3ccc(F)cc3)CC2)cc1 gave a Ki of 601 nM. In the case of Brc1ccc(CN2CCC(CCOC(c3ccccc3)c3ccccc3)CC2)cc1, the Ki is reported as 1320 nM. O=[N+]([O-])c1ccc(CN2CCC(CCOC(c3ccccc3)c3ccccc3)CC2)cc1 gave a Ki of 3580 nM. Work on O=[N+]([O-])c1ccc(CN2CCC(CCOC(c3ccc(F)cc3)c3ccc(F)cc3)CC2)cc1 yielded a Ki of 1560 nM. Molecule Ic1ccc(CN2CCC(CCOC(c3ccccc3)c3ccccc3)CC2)cc1 has a Ki of 2570 nM.

Molecular target: T2, Sodium-dependent dopamine transporter (Rattus norvegicus, UniProt P23977)
T2 sequence (P23977 whole entry): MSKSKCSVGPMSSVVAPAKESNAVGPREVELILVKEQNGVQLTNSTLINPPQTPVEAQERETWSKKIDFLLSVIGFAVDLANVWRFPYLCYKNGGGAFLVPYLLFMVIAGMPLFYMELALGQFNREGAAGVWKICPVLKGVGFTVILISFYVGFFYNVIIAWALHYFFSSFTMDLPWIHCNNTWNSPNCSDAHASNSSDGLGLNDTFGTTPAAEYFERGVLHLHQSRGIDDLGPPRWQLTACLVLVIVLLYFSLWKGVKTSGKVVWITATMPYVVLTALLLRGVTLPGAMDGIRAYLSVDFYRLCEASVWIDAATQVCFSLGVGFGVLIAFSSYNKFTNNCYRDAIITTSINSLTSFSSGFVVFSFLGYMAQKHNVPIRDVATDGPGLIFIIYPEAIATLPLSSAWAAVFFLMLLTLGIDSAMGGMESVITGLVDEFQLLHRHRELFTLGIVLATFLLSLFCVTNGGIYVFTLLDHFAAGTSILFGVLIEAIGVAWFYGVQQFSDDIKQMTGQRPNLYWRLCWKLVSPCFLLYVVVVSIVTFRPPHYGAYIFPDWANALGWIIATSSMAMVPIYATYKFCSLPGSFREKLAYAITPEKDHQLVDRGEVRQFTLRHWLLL
Assay: Inhibition of [3H]dopamine uptake via rat dopamine transporter.
Fc1ccc(C(OCCC2CCN(Cc3ccc4ccccc4c3)CC2)c2ccc(F)cc2)cc1 gave a Ki of 7.2 nM. Work on Fc1ccc(C(OCCC2CCN(Cc3ccc(I)cc3)CC2)c2ccc(F)cc2)cc1 yielded a Ki of 13.6 nM. Fc1ccc(CN2CCC(CCOC(c3ccc(F)cc3)c3ccc(F)cc3)CC2)cc1 showed a Ki of 3.8 nM. Molecule Brc1ccc(CN2CCC(CCOC(c3ccccc3)c3ccccc3)CC2)cc1 has a Ki of 5.3 nM. Work on O=[N+]([O-])c1ccc(CN2CCC(CCOC(c3ccccc3)c3ccccc3)CC2)cc1 yielded a Ki of 2.7 nM. With O=[N+]([O-])c1ccc(CN2CCC(CCOC(c3ccc(F)cc3)c3ccc(F)cc3)CC2)cc1 the Ki was 6.9 nM. For Ic1ccc(CN2CCC(CCOC(c3ccccc3)c3ccccc3)CC2)cc1, the Ki was 5.1 nM.

Molecular target: T2, Sodium-dependent dopamine transporter
Assay: Affinity at rat dopamine transporter using [125I]RTI-55 displacement.
Summary of the method: (§1)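 Binding was measured by competition against [125I]RTI-55 at DAT and SERT, and affinities were reported as Ki values. The selectivity ratio is SERT Ki divided by DAT Ki. Other conditions follow a cited earlier method.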
Work on Clc1ccc(CN2CCC(CCOC(c3ccccc3)c3ccccc3)CC2)cc1 yielded a Ki of 3.8 nM. With Fc1ccc(C(OCCC2CCN(Cc3ccc(Cl)cc3)CC2)c2ccc(F)cc2)cc1 the Ki was 1.2 nM. In the case of COc1cccc(CN2CCC(CCOC(c3ccc(F)cc3)c3ccc(F)cc3)CC2)c1, the Ki is reported as 13.3 nM. Work on COc1ccccc1CN1CCC(CCOC(c2ccc(F)cc2)c2ccc(F)cc2)CC1 yielded a Ki of 63 nM. Fc1ccc(C(OCCC2CCN(Cc3ccc4ccccc4c3)CC2)c2ccc(F)cc2)cc1 gave a Ki of 0.7 nM. With Fc1ccc(C(OCCC2CCN(Cc3ccc(I)cc3)CC2)c2ccc(F)cc2)cc1 the Ki was 2.1 nM. N#Cc1ccc(CN2CCC(CCOC(c3ccccc3)c3ccccc3)CC2)cc1 showed a Ki of 5.7 nM. For Cc1ccc(CN2CCC(CCOC(c3ccc(F)cc3)c3ccc(F)cc3)CC2)cc1, the Ki was 5.7 nM. Fc1ccc(C(OCCC2CCN(Cc3ccc(C(F)(F)F)cc3)CC2)c2ccc(F)cc2)cc1 showed a Ki of 1.1 nM. Fc1ccc(CN2CCC(CCOC(c3ccc(F)cc3)c3ccc(F)cc3)CC2)cc1 showed a Ki of 2.3 nM. With COc1ccc(CN2CCC(CCOC(c3ccc(F)cc3)c3ccc(F)cc3)CC2)cc1 the Ki was 7.9 nM. With Brc1ccc(CN2CCC(CCOC(c3ccccc3)c3ccccc3)CC2)cc1 the Ki was 6.4 nM. O=[N+]([O-])c1ccc(CN2CCC(CCOC(c3ccccc3)c3ccccc3)CC2)cc1 showed a Ki of 2.5 nM. Work on Fc1ccc(C(OCCC2CCN(Cc3ccc(Br)cc3)CC2)c2ccc(F)cc2)cc1 yielded a Ki of 1.1 nM. In the case of O=[N+]([O-])c1ccc(CN2CCC(CCOC(c3ccc(F)cc3)c3ccc(F)cc3)CC2)cc1, the Ki is reported as 1.2 nM. With FC(F)(F)c1ccc(CN2CCC(CCOC(c3ccccc3)c3ccccc3)CC2)cc1 the Ki was 3.5 nM. Work on Ic1ccc(CN2CCC(CCOC(c3ccccc3)c3ccccc3)CC2)cc1 yielded a Ki of 7.2 nM. With N#Cc1ccc(CN2CCC(CCOC(c3ccc(F)cc3)c3ccc(F)cc3)CC2)cc1 the Ki was 1.2 nM. Work on Fc1ccc(C(OCCC2CCN(Cc3cccc4ccccc34)CC2)c2ccc(F)cc2)cc1 yielded a Ki of 16 nM. With Fc1ccc(CN2CCC(CCOC(c3ccccc3)c3ccccc3)CC2)cc1 the Ki was 5.1 nM. Work on Fc1ccc(C(OCCC2CCN(Cc3ccccc3)CC2)c2ccc(F)cc2)cc1 yielded a Ki of 9.9 nM.

Molecular target: Norepinephrine transporter (Rattus norvegicus, UniProt Q9WTR4)
Sequence (Q9WTR4 whole entry): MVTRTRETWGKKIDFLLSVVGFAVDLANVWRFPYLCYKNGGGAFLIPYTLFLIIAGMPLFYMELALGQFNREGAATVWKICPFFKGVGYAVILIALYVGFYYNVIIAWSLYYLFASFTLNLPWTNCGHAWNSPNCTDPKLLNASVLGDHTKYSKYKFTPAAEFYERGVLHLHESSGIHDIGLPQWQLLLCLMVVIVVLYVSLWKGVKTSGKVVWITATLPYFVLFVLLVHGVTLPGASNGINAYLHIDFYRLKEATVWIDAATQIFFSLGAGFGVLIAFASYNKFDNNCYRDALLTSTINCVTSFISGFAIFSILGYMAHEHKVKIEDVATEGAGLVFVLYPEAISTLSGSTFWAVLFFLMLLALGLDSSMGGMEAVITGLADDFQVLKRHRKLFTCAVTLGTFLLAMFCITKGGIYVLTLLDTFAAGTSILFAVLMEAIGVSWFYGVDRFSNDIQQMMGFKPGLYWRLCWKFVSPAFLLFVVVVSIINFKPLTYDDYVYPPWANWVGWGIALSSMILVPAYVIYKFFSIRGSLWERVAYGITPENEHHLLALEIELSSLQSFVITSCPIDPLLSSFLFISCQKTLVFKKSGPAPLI
Assay: Inhibition of [3H]norepinephrine uptake at the rat norepinephrine transporter.
Work on Fc1ccc(C(OCCC2CCN(Cc3ccc4ccccc4c3)CC2)c2ccc(F)cc2)cc1 yielded a Ki of 93 nM. Fc1ccc(C(OCCC2CCN(Cc3ccc(I)cc3)CC2)c2ccc(F)cc2)cc1 gave a Ki of 546 nM. Molecule Fc1ccc(CN2CCC(CCOC(c3ccc(F)cc3)c3ccc(F)cc3)CC2)cc1 has a Ki of 639 nM. With Brc1ccc(CN2CCC(CCOC(c3ccccc3)c3ccccc3)CC2)cc1 the Ki was 534 nM. In the case of O=[N+]([O-])c1ccc(CN2CCC(CCOC(c3ccccc3)c3ccccc3)CC2)cc1, the Ki is reported as 208 nM. With O=[N+]([O-])c1ccc(CN2CCC(CCOC(c3ccc(F)cc3)c3ccc(F)cc3)CC2)cc1 the Ki was 231 nM. Work on Ic1ccc(CN2CCC(CCOC(c3ccccc3)c3ccccc3)CC2)cc1 yielded a Ki of 479 nM.

Tested on: not listed separately
Assay: Ratio between the inhibition of norepinephrine and dopamine uptake.
Work on Ic1ccc(CN2CCC(CCOC(c3ccccc3)c3ccccc3)CC2)cc1 yielded a Ratio of 93.

Molecular target: Monoamine transporters; serotonin & dopamine (Rattus norvegicus) (UniProt P31652+P23977)
Sequence (P23977 whole entry, looked up): as the sequence (P23977 whole entry) above
Sequence (P31652 whole entry, looked up): as the sequence (P31652 whole entry) above
Assay: Ratio between affinities at the rat dopamine and serotonin transporters.
Assay type: protein assay
Summary of the method: as §1
In the case of Clc1ccc(CN2CCC(CCOC(c3ccccc3)c3ccccc3)CC2)cc1, the Ratio is reported as 140. Fc1ccc(C(OCCC2CCN(Cc3ccc(Cl)cc3)CC2)c2ccc(F)cc2)cc1 gave a Ratio of 198. With COc1cccc(CN2CCC(CCOC(c3ccc(F)cc3)c3ccc(F)cc3)CC2)c1 the Ratio was 12. For COc1ccccc1CN1CCC(CCOC(c2ccc(F)cc2)c2ccc(F)cc2)CC1, the Ratio was 4. For Fc1ccc(C(OCCC2CCN(Cc3ccc(I)cc3)CC2)c2ccc(F)cc2)cc1, the Ratio was 98. N#Cc1ccc(CN2CCC(CCOC(c3ccccc3)c3ccccc3)CC2)cc1 showed a Ratio of 390. Cc1ccc(CN2CCC(CCOC(c3ccc(F)cc3)c3ccc(F)cc3)CC2)cc1 gave a Ratio of 42. With Fc1ccc(C(OCCC2CCN(Cc3ccc(C(F)(F)F)cc3)CC2)c2ccc(F)cc2)cc1 the Ratio was 402. In the case of Fc1ccc(CN2CCC(CCOC(c3ccc(F)cc3)c3ccc(F)cc3)CC2)cc1, the Ratio is reported as 107. COc1ccc(CN2CCC(CCOC(c3ccc(F)cc3)c3ccc(F)cc3)CC2)cc1 gave a Ratio of 34. For Brc1ccc(CN2CCC(CCOC(c3ccccc3)c3ccccc3)CC2)cc1, the Ratio was 154. O=[N+]([O-])c1ccc(CN2CCC(CCOC(c3ccccc3)c3ccccc3)CC2)cc1 showed a Ratio of 859. With Fc1ccc(C(OCCC2CCN(Cc3ccc(Br)cc3)CC2)c2ccc(F)cc2)cc1 the Ratio was 181. O=[N+]([O-])c1ccc(CN2CCC(CCOC(c3ccc(F)cc3)c3ccc(F)cc3)CC2)cc1 showed a Ratio of 323. FC(F)(F)c1ccc(CN2CCC(CCOC(c3ccccc3)c3ccccc3)CC2)cc1 showed a Ratio of 648. With Ic1ccc(CN2CCC(CCOC(c3ccccc3)c3ccccc3)CC2)cc1 the Ratio was 63. Work on N#Cc1ccc(CN2CCC(CCOC(c3ccc(F)cc3)c3ccc(F)cc3)CC2)cc1 yielded a Ratio of 505. Fc1ccc(C(OCCC2CCN(Cc3cccc4ccccc34)CC2)c2ccc(F)cc2)cc1 gave a Ratio of 23. Fc1ccc(CN2CCC(CCOC(c3ccccc3)c3ccccc3)CC2)cc1 gave a Ratio of 177. For Fc1ccc(C(OCCC2CCN(Cc3ccccc3)CC2)c2ccc(F)cc2)cc1, the Ratio was 17.

Molecular target: T1, Sodium-dependent serotonin transporter
Assay: Affinity at rat serotonin transporter using [125I]RTI-55 displacement.
Summary of the method: as §1
Clc1ccc(CN2CCC(CCOC(c3ccccc3)c3ccccc3)CC2)cc1 gave a Ki of 531 nM. Fc1ccc(C(OCCC2CCN(Cc3ccc(Cl)cc3)CC2)c2ccc(F)cc2)cc1 showed a Ki of 238 nM. Work on COc1cccc(CN2CCC(CCOC(c3ccc(F)cc3)c3ccc(F)cc3)CC2)c1 yielded a Ki of 161 nM. Molecule COc1ccccc1CN1CCC(CCOC(c2ccc(F)cc2)c2ccc(F)cc2)CC1 has a Ki of 248 nM. For Fc1ccc(C(OCCC2CCN(Cc3ccc4ccccc4c3)CC2)c2ccc(F)cc2)cc1, the Ki was 88 nM. In the case of Fc1ccc(C(OCCC2CCN(Cc3ccc(I)cc3)CC2)c2ccc(F)cc2)cc1, the Ki is reported as 205 nM. N#Cc1ccc(CN2CCC(CCOC(c3ccccc3)c3ccccc3)CC2)cc1 showed a Ki of 2230 nM. With Cc1ccc(CN2CCC(CCOC(c3ccc(F)cc3)c3ccc(F)cc3)CC2)cc1 the Ki was 239 nM. Molecule Fc1ccc(C(OCCC2CCN(Cc3ccc(C(F)(F)F)cc3)CC2)c2ccc(F)cc2)cc1 has a Ki of 442 nM. For Fc1ccc(CN2CCC(CCOC(c3ccc(F)cc3)c3ccc(F)cc3)CC2)cc1, the Ki was 245 nM. COc1ccc(CN2CCC(CCOC(c3ccc(F)cc3)c3ccc(F)cc3)CC2)cc1 gave a Ki of 266 nM. Brc1ccc(CN2CCC(CCOC(c3ccccc3)c3ccccc3)CC2)cc1 gave a Ki of 988 nM. O=[N+]([O-])c1ccc(CN2CCC(CCOC(c3ccccc3)c3ccccc3)CC2)cc1 gave a Ki of 2150 nM. In the case of Fc1ccc(C(OCCC2CCN(Cc3ccc(Br)cc3)CC2)c2ccc(F)cc2)cc1, the Ki is reported as 199 nM. For O=[N+]([O-])c1ccc(CN2CCC(CCOC(c3ccc(F)cc3)c3ccc(F)cc3)CC2)cc1, the Ki was 387 nM. Molecule FC(F)(F)c1ccc(CN2CCC(CCOC(c3ccccc3)c3ccccc3)CC2)cc1 has a Ki of 2270 nM. Ic1ccc(CN2CCC(CCOC(c3ccccc3)c3ccccc3)CC2)cc1 gave a Ki of 457 nM. Work on N#Cc1ccc(CN2CCC(CCOC(c3ccc(F)cc3)c3ccc(F)cc3)CC2)cc1 yielded a Ki of 606 nM. Fc1ccc(C(OCCC2CCN(Cc3cccc4ccccc34)CC2)c2ccc(F)cc2)cc1 showed a Ki of 370 nM. Fc1ccc(CN2CCC(CCOC(c3ccccc3)c3ccccc3)CC2)cc1 showed a Ki of 902 nM. For Fc1ccc(C(OCCC2CCN(Cc3ccccc3)CC2)c2ccc(F)cc2)cc1, the Ki was 171 nM.
